# Measured values published in publication PMC9026613 (Current Therapeutic Research, Clinical and Experimental, 2022).
# Where two headings read alike, the source gives them in different places.
# What was measured:
# [1] = Pharmacokinetics of dasiglucagon in plasma after IV or SC dosing, Phase I trial; assay type: in vivo, human
# Procedure, shortened: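 Single IV doses of 0.03, 0.1, 0.3, 0.6 or 1.5 mg from a 4 mg/mL solution diluted with vehicle, after a fast of ≥8 h. One cohort got 0.6 mg SC into the abdomen by prefilled syringe. Plasma sampled over 4 h (IV) or 5 h (SC). Dose proportionality by log–log power-model regression (90% CI of slope). Absolute bioavailability from a linear model of AUC, SC versus IV 0.6 mg.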
# [2] = system: healthy volunteers; assay type: in vivo, human
# [3] = system: 8 different human cardiac ion channels (including human ether-a-go-go related gene [hERG]); conditions: 8 channels including hERG; nonclinical studies, ref not given; cited from earlier work
# [4] = system: healthy volunteers; assay type: in vivo, human; remark: listed apart in the source
# Procedure, shortened: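 Single IV (0.03–1.5 mg) or SC (0.6 mg) dose, or IV placebo. Safety was monitored throughout the study by AE recording, vital signs, clinical laboratory tests, physical examination, 12-lead ECG and injection-site reaction checks. TEAEs were tallied per participant by treatment.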
# [5] = system: healthy volunteers; assay: Concentration-QTc analysis, linear mixed-effects model; assay type: in vivo, human; conditions: not significant at the 0.1 level
# [6] = system: plasma glucose; assay: Plasma glucose response; assay type: in vivo, human
# [7] = cited from earlier work
# [8] = system: healthy volunteers; assay: Concentration-QTc analysis, Emax model; assay type: in vivo, human; conditions: for ΔΔQTcF estimate at geometric mean Cmax: Emax model prediction, mean (90% CI)
# Procedure, shortened: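 Placebo-adjusted ΔQTcF for each subject and time point = individual ΔQTcF minus the estimated time effect at that point. ΔΔQTcF predicted at the geometric mean peak concentration per dose.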
# [9] = system: healthy volunteers; assay: Cardiac repolarization: by-time point analysis of QTcF; assay type: in vivo, human; conditions: least squares mean
# Procedure, shortened: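 Single IV dose of test compound or placebo. Continuous Holter 12-lead ECG with supine rest ≥15 min. Extractions at 45, 30 and 15 min predose and at 5–240 min and 24 h postdose, up to 10 nonoverlapping 10-s replicates per point. Lead II was primary. QTcF=QT/RR^1/3. Analysed in a linear mixed-effects model on ΔQTcF (fixed: time, treatment, interaction; baseline covariate), placebo pooled.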
# [10] = system: plasma glucose; conditions: following insulin-induced hypoglycemia; cited from earlier work
# [11] = 0.6 mg single subcutaneous dose, other clinical trials; ref not given; cited from earlier work
# [12] = system: dogs; conditions: cardiovascular telemetry; nonclinical studies, ref not given; cited from earlier work
# [13] = system: healthy volunteers; assay: Antidasiglucagon antibody assessment; set-up: species or system human; conditions: in vivo
smiles,measurement,setting,value
CC(C)C[C@H](NC(=O)[C@H](Cc1c[nH]c2ccccc12)NC(=O)[C@H](CCCCN)NC(=O)[C@@H](NC(=O)[C@H](Cc1ccccc1)NC(=O)[C@H](CCC(=O)O)NC(=O)[C@H](CCC(=O)O)NC(=O)[C@H](C)NC(=O)[C@H](CCCNC(=N)N)NC(=O)[C@H](C)NC(=O)C(C)(C)NC(=O)[C@H](CC(=O)O)NC(=O)[C@H](CC(C)C)NC(=O)[C@H](Cc1ccc(O)cc1)NC(=O)[C@H](CCCCN)NC(=O)[C@H](CO)NC(=O)[C@H](Cc1ccc(O)cc1)NC(=O)[C@H](CC(=O)O)NC(=O)[C@H](CO)NC(=O)[C@@H](NC(=O)[C@H](Cc1ccccc1)NC(=O)[C@@H](NC(=O)CNC(=O)[C@H](CCC(N)=O)NC(=O)[C@H](CO)NC(=O)[C@@H](N)Cc1c[nH]cn1)[C@@H](C)O)[C@@H](C)O)C(C)C)C(=O)N[C@@H](CCC(=O)O)C(=O)N[C@@H](CO)C(=O)N[C@H](C(=O)O)[C@@H](C)O [dasiglucagon],dose proportionality of AUC and Cmax,"[1]; IV dose cohorts 0.03 to 1.5 mg, power model",dose-proportional
same,half-life,"[1]; human, plasma, iv",~18 min
same,Cmax,"[1]; human, plasma, iv, 0.03 mg",0.568 nM
same,Cmax,"[1]; human, plasma, iv, 0.1 mg",2.39 nM
same,Cmax,"[1]; human, plasma, iv, 0.3 mg",6.46 nM
same,AUC(0-inf),"[1]; human, plasma, iv, 0.6 mg",4.63 nM·h
same,Cmax,"[1]; human, plasma, iv, 0.6 mg",10.2 nM
same,Cmax,"[1]; human, plasma, iv, 1.5 mg",57.9 nM
same,AUC(0-inf),"[1]; human, plasma, sc, 0.6 mg",2.36 nM·h
same,AUC(0-t),"[1]; human, plasma, sc, 0.6 mg",2.36 nM·h
same,Cmax,"[1]; human, plasma, sc, 0.6 mg",1.53 nM
same,bioavailability,"[1]; human, plasma, sc, 0.6 mg",~51%
same,half-life,"[1]; human, plasma, sc, 0.6 mg",~30 min
same,Mean ΔΔHR,"[2]; IV 0.03 mg, 5 minutes postdose (lowest value)",–7.0 bpm
same,Mean ΔΔHR,"[2]; IV 0.6 mg, 24 hours postdose (highest value)",7.5 bpm
same,effect on PR interval,[2]; IV 0.03 to 1.5 mg,did not have a clinically relevant effect
same,effect on QRS duration,[2]; IV 0.03 to 1.5 mg,did not have a clinically relevant effect
same,mean placebo-corrected change from baseline in heart rate (ΔΔHR),[2]; all studied IV doses 0.03 to 1.5 mg,< 10 bpm
same,effect on human cardiac ion channels in vitro,[3],no effect
same,participants who experienced nausea,[4]; 0.6 mg SC cohort,4 out of 6
same,participants who vomited,[4]; 0.6 mg SC cohort,3 out of 6
same,dizziness,[4]; SC and IV dasiglucagon cohorts,2 participants
same,extravasation,[4]; SC and IV dasiglucagon cohorts,2 participants
same,headache,[4]; SC and IV dasiglucagon cohorts,2 participants
same,nausea,[4]; SC and IV dasiglucagon cohorts,9 participants
same,vomiting,[4]; SC and IV dasiglucagon cohorts,4 participants
same,ECG-related TEAEs or TEAEs in the system organ class cardiac disorders,[4]; all cohorts,no ECG-related TEAEs
same,participants reporting treatment-emergent AEs (TEAEs),"[4]; all dasiglucagon cohorts, 14 out of 42",33.3%
same,effect on vital signs or safety laboratory parameters,[4]; in vivo,No effect
same,injection site reactions,"[4]; spontaneous pain (0.1 mg IV), hematoma (0.6 mg SC), both mild",Two injection site reactions
same,treatment effect-specific intercept,[5],0.8 ms
same,"Median time to Cmax, glucose",[6]; IV 0.03 mg,17.5 min
same,"mean maximum glucose concentration (Cmax, glucose)","[6]; IV 0.03 mg, healthy volunteers",135 mg/dL
same,"Median time to Cmax, glucose",[6]; IV 1.5 mg,42.5 min
same,"mean maximum glucose concentration (Cmax, glucose)","[6]; IV 1.5 mg, healthy volunteers",160 mg/dL
same,plasma glucose level after subcutaneous dosing,"[6]; SC 0.6 mg, healthy volunteers",172 mg/dL
same,stability in aqueous solutions,[7],stable in aqueous solutions
same,Emax (maximum estimated effect on ΔΔQTcF),"[8]; Emax model, all IV data, P = 0.0137",3.6 ms
same,treatment effect–specific intercept,"[8]; Emax model, not significant at the 0.1 level",-0.44 ms
same,ΔΔQTcF estimate at geometric mean Cmax,"[8]; IV 0.03 mg, n = 36 overall",1.61 ms
same,ΔΔQTcF estimate at geometric mean Cmax,[8]; IV 0.1 mg,2.61 ms
same,ΔΔQTcF estimate at geometric mean Cmax,[8]; IV 0.3 mg,2.93 ms
same,ΔΔQTcF estimate at geometric mean Cmax,[8]; IV 0.6 mg,3.01 ms
same,ΔΔQTcF estimate at geometric mean Cmax,[8]; IV 1.5 mg,3.13 ms
same,EC50,"[8]; read-out: amount that produces half the effect of Emax, Emax model, plasma concentration, not significant at the 0.1 level",0.426 nM
same,Mean ΔΔQTcF,"[9]; IV 0.03 mg, 40 minutes postdose",-3.4 ms
same,Mean ΔΔQTcF,"[9]; IV 0.1 mg, 180 minutes postdose",12.3 ms
same,Median time to plasma glucose recovery vs reconstituted lyophilized glucagon,[10],comparable
same,maximum concentrations observed in any clinical trial,[11],5000 to 6000 pmol/L
same,potential for QTc prolongation in dogs,[12],no potential for QTc prolongation
same,cross-reactivity of antibodies to endogenous glucagon,[13],no cross-reactivity
